Assay results from ChEMBL document CHEMBL1130116, “Synthesis and antimetastatic activity of L-iduronic acid-type 1-N-iminosugars” (1997).

Assays:
Mus musculus [1] = species on record: Mus musculus; assay: Cell growth at 29 MicroM concentration in mice; assay type: functional
Procedure, shortened: (§1)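 B16 BL6 cells (3×10^5) were precultured 24 h in DMEM/FBS at 37 °C, 5% CO2, then incubated with or without compound for 72 or 24 h under the same conditions. After 0.05% trypsin/0.02% EDTA release, cells were suspended in 1 mL divalent cation-free DPBS and reported as cells per mL before tail-vein injection into BDF1 mice.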

Mus musculus [2] = species on record: Mus musculus; assay: Cell growth at 87 uM concentration in mice; assay type: functional; procedure, shortened: as §1
Mus musculus [3] = species on record: Mus musculus; assay: Number of tumor nodules at 145 uM of compound in mice(Range 5-97 ); assay type: functional
Procedure, shortened: (§2)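 B16 BL6 cells (3×10^5) were precultured 24 h in DMEM/FBS (37 °C, 5% CO2), then exposed to compound for 72 or 24 h. Cells were detached with 0.05% trypsin/0.02% EDTA, and 1×10^5 cells in 0.1 mL cation-free DPBS were injected into the tail vein of female BDF1 mice (7 weeks, five per group).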

Mus musculus [4] = species on record: Mus musculus; assay: % inhibition of metastasis at 29 uM in mice; assay type: functional; procedure, shortened: as §2
Mus musculus [5] = species on record: Mus musculus; assay: Number of tumor nodules at 87 uM of compound in mice(Range 122-237 ); assay type: functional; procedure, shortened: as §2
Mus musculus [6] = species on record: Mus musculus; assay: Cell growth at 145 uM concentration in mice; assay type: functional; procedure, shortened: as §1
Mus musculus [7] = species on record: Mus musculus; assay: % inhibition of metastasis at 145 uM in mice; assay type: functional; procedure, shortened: as §2
Mus musculus [8] = species on record: Mus musculus; assay: Number of tumor nodules at 29 uM of compound in mice(Range 200-270 ); assay type: functional; procedure, shortened: as §2
Mus musculus [9] = species on record: Mus musculus; assay: % inhibition of metastasis at 87 uM in mice; assay type: functional; procedure, shortened: as §2
Mus musculus [10] = species on record: Mus musculus; assay: Number of tumor nodules at 172 uM of compound in mice(Range 136-84 ); assay type: functional; procedure, shortened: as §2
Mus musculus [11] = species on record: Mus musculus; assay: % inhibition of metastasis at 103 uM in mice; assay type: functional; procedure, shortened: as §2
Mus musculus [12] = species on record: Mus musculus; assay: Number of tumor nodules at 34 uM of compound in mice(Range 169-115 ); assay type: functional; procedure, shortened: as §2
Mus musculus [13] = species on record: Mus musculus; assay: % inhibition of metastasis at 172 uM in mice; assay type: functional; procedure, shortened: as §2
Mus musculus [14] = species on record: Mus musculus; assay: Number of tumor nodules at 103 uM of compound in mice(Range 136-64 ); assay type: functional; procedure, shortened: as §2
Mus musculus [15] = species on record: Mus musculus; assay: Cell growth at 34 MicroM concentration in mice; assay type: functional; procedure, shortened: as §1
Mus musculus [16] = species on record: Mus musculus; assay: % inhibition of metastasis at 34 uM in mice; assay type: functional; procedure, shortened: as §2
Mus musculus [17] = species on record: Mus musculus; assay: Cell growth at 172 uM concentration in mice; assay type: functional; procedure, shortened: as §1
Mus musculus [18] = species on record: Mus musculus; assay: Cell growth at 103 uM concentration in mice; assay type: functional; procedure, shortened: as §1
Mus musculus [19] = species on record: Mus musculus; assay: Cell growth at 129 uM concentration in mice; assay type: functional; procedure, shortened: as §1
Mus musculus [20] = species on record: Mus musculus; assay: % inhibition of metastasis at 26 uM in mice; assay type: functional; procedure, shortened: as §2
B16 [21] = assay: Compound was tested in vitro, for inhibitory effect on B16BL6 cell invasion, by incubating with 518 uM of compound for 4 hr; assay type: functional, Mus musculus
Procedure, shortened: (§3)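 B16 BL6 cells were cultured with compound for 72 or 24 h at 37 °C, then lifted with 0.08% sodium citrate (10 min, 37 °C), washed twice and resuspended at 1×10^6/mL in RPMI 1640 + 0.1% BSA. 100 μL went onto filters coated with 5 μg Matrigel then 10 μg laminin, with the same medium below. Incubation was 3 or 4 h at 37 °C, 5% CO2. Filters were wiped, methanol-fixed and hematoxylin-stained; invaded cells were counted in five 0.3 mm² fields (200×). Triplicates, mean ± SD; % inhibition is versus untreated cells.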

Mus musculus [22] = species on record: Mus musculus; assay: Cell growth at 26 uM concentration of the compound; assay type: functional; procedure, shortened: as §1
Mus musculus [23] = species on record: Mus musculus; assay: % inhibition of metastasis at 78 uM in mice; assay type: functional; procedure, shortened: as §2
B16 [24] = assay: Number of cells invaded in cell invasion assay by incubating with 518 uM of compound for 4 hr; assay type: functional, Mus musculus; procedure, shortened: as §3
Mus musculus [25] = species on record: Mus musculus; assay: Number of tumor nodules at 26 uM of compound in mice(Range 148-276 ); assay type: functional; procedure, shortened: as §2
B16 [26] = assay: Number of cells invaded in cell invasion assay by incubating with 258 uM of compound for 4 hr; assay type: functional, Mus musculus; procedure, shortened: as §3
Mus musculus [27] = species on record: Mus musculus; assay: Cell growth at 78 uM concentration in mice; assay type: functional; procedure, shortened: as §1
Mus musculus [28] = species on record: Mus musculus; assay: Number of tumor nodules at 129 uM of compound in mice(Range 13-87 ); assay type: functional; procedure, shortened: as §2
B16 [29] = assay: Compound was tested in vitro, for inhibitory effect on B16BL6 cell invasion, by incubating with 129 uM of compound for 4 hr; assay type: functional, Mus musculus; procedure, shortened: as §3
Mus musculus [30] = species on record: Mus musculus; assay: % inhibition of metastasis at 129 uM in mice; assay type: functional; procedure, shortened: as §2
B16 [31] = assay: Compound was tested in vitro, for inhibitory effect on B16BL6 cell invasion, by incubating with 258 uM of compound for 4 hr; assay type: functional, Mus musculus; procedure, shortened: as §3
B16 [32] = assay: Number of cells invaded in cell invasion assay by incubating with 129 uM of compound for 4 hr; assay type: functional, Mus musculus; procedure, shortened: as §3
Mus musculus [33] = species on record: Mus musculus; assay: Number of tumor nodules at 78 uM of compound in mice(Range 89-120 ); assay type: functional; procedure, shortened: as §2
B16 [34] = assay: Number of cells invaded in cell invasion assay by incubating with 580 uM of compound for 3 hr; assay type: functional, Mus musculus; procedure, shortened: as §3
B16 [35] = assay: Number of cells invaded in cell invasion assay by incubating with 870 uM of compound for 3 hr; assay type: functional, Mus musculus; procedure, shortened: as §3
Mus musculus [36] = species on record: Mus musculus; assay: % inhibition of metastasis at 30 uM in mice; assay type: functional; procedure, shortened: as §2
Mus musculus [37] = species on record: Mus musculus; assay: Cell growth at 90 uM concentration in mice; assay type: functional; procedure, shortened: as §1
Mus musculus [38] = species on record: Mus musculus; assay: % inhibition of metastasis at 150 uM in mice; assay type: functional; procedure, shortened: as §2
Mus musculus [39] = species on record: Mus musculus; assay: Cell growth at 150 uM concentration in mice; assay type: functional; procedure, shortened: as §1
Mus musculus [40] = species on record: Mus musculus; assay: Number of tumor nodules at 150 uM of compound in mice(Range 9-1 ); assay type: functional; procedure, shortened: as §2
Mus musculus [41] = species on record: Mus musculus; assay: Number of tumor nodules at 90 uM of compound in mice(Range 20-7 ); assay type: functional; procedure, shortened: as §2
B16 [42] = assay: Compound was tested in vitro, for inhibitory effect on B16BL6 cell invasion, by incubating with 580 uM of compound for 3 hr; assay type: functional, Mus musculus; procedure, shortened: as §3
Mus musculus [43] = species on record: Mus musculus; assay: Cell growth at 30 uM concentration in mice; assay type: functional; procedure, shortened: as §1
B16 [44] = assay: Compound was tested in vitro, for inhibitory effect on B16BL6 cell invasion, by incubating with 870 uM of compound for 3 hr; assay type: functional, Mus musculus; procedure, shortened: as §3
Mus musculus [45] = species on record: Mus musculus; assay: Number of tumor nodules at 30 uM of compound in mice(Range 129-54 ); assay type: functional; procedure, shortened: as §2
Mus musculus [46] = species on record: Mus musculus; assay: % inhibition of metastasis at 90 uM in mice; assay type: functional; procedure, shortened: as §2
Mus musculus [47] = species on record: Mus musculus; assay: Cell growth at 34 uM concentration in mice; assay type: functional; procedure, shortened: as §1
Mus musculus [48] = species on record: Mus musculus; assay: Number of tumor nodules at 172 uM of compound in mice(Range 118-23); assay type: functional; procedure, shortened: as §2
Mus musculus [49] = species on record: Mus musculus; assay: Number of tumor nodules at 34 uM of compound in mice(Range 165-133 ); assay type: functional; procedure, shortened: as §2
Mus musculus [50] = species on record: Mus musculus; assay: Number of tumor nodules at 103 uM of compound in mice(Range 160-114 ); assay type: functional; procedure, shortened: as §2

NC1C(C(=O)O)CNC(NC(=O)C(F)(F)F)C1O (stereo not given)
No. of cells (Mus musculus [1]): 1.6e+06 mL | No. of cells (Mus musculus [2]): 1.6e+06 mL | No. of lung metastasis (Mus musculus [3]): 62.4 | Inhibition (Mus musculus [4]): 3.8% | No. of lung metastasis (Mus musculus [5]): 157.8 | No. of cells (Mus musculus [6]): 1.4e+06 mL | Inhibition (Mus musculus [7]): 75.5% | No. of lung metastasis (Mus musculus [8]): 245.4 | Inhibition (Mus musculus [9]): 38.1%

CC(=O)N[C@H]1NC[C@@H](C(=O)O)[C@H](N)[C@@H]1O
No. of lung metastasis (Mus musculus [10]): 101.6 | Inhibition (Mus musculus [11]): 26.6% | No. of lung metastasis (Mus musculus [12]): 145.2 | Inhibition (Mus musculus [13]): 30.9% | No. of lung metastasis (Mus musculus [14]): 108.8 | No. of cells (Mus musculus [15]): 1.6e+07 mL | Inhibition (Mus musculus [16]): 1.4% | No. of cells (Mus musculus [17]): 1.6e+07 mL | No. of cells (Mus musculus [18]): 2.1e+07 mL

N=C(N)NC1C(C(=O)O)CNC(NC(=O)C(F)(F)F)C1O (stereo not given)
No. of cells (Mus musculus [19]): 1.5e+06 mL | Inhibition (Mus musculus [20]): 14.1% | Inhibition (B16 [21]): 63.9% | No. of cells (Mus musculus [22]): 1.9e+06 mL | Inhibition (Mus musculus [23]): 58.8% | No. of invaded cells (B16 [24]): 0.9 | No. of lung metastasis (Mus musculus [25]): 219 | No. of invaded cells (B16 [26]): 1.3 | No. of cells (Mus musculus [27]): 1.3e+06 mL | No. of lung metastasis (Mus musculus [28]): 48.4 | Inhibition (B16 [29]): 61.1% | Inhibition (Mus musculus [30]): 81% | Inhibition (B16 [31]): 44.4% | No. of invaded cells (B16 [32]): 0.9 | No. of lung metastasis (Mus musculus [33]): 105.6

CC(=O)NC1NCC(C(=O)O)C(N=C(N)N)C1O (stereo not given)
No. of invaded cells (B16 [34]): 23.7 | No. of invaded cells (B16 [35]): 17.7 | Inhibition (Mus musculus [36]): 40.1% | No. of cells (Mus musculus [37]): 1.7e+07 mL | Inhibition (Mus musculus [38]): 97% | No. of cells (Mus musculus [39]): 1.9e+07 mL | No. of lung metastasis (Mus musculus [40]): 4.4 | No. of lung metastasis (Mus musculus [41]): 13.2 | Inhibition (B16 [42]): 44.8% | No. of cells (Mus musculus [43]): 1.9e+07 mL | Inhibition (B16 [44]): 58.9% | No. of lung metastasis (Mus musculus [45]): 88.2 | Inhibition (Mus musculus [46]): 91%

CC(=O)N[C@H]1NC[C@@H](C(=O)O)[C@H](N)[C@H]1O
No. of cells (Mus musculus [47]): 1.4e+07 mL | Inhibition (Mus musculus [11]): 12.1% | Inhibition (Mus musculus [13]): 44.3% | No. of lung metastasis (Mus musculus [48]): 82 | No. of lung metastasis (Mus musculus [49]): 147.2 | No. of lung metastasis (Mus musculus [50]): 129.4 | Inhibition (Mus musculus [16]): 0% | No. of cells (Mus musculus [17]): 1.8e+07 mL | No. of cells (Mus musculus [18]): 1.4e+07 mL
